Experimental data reported in ChEMBL document CHEMBL1131460, “2-substituted (2SR)-2-amino-2-((1SR,2SR)-2-carboxycycloprop-1-yl)glycines as potent and selective antagonists of group II metabotropic glutamate receptors. 2. Effects of aromatic substitution, pharmacological characterization, and bioavailability” (J Med Chem, 1998).

How the values were obtained:
[1] = system: Rattus norvegicus; assay: Area under curve was evaluated in rat brain when administered intraperitoneally at a dose of 10 mg/kg for 4 or 6 hours; format: ADME, organism-based; parameters: dose 10 mg/kg, route intraperitoneal; conditions: in vivo, ip
[2] = system: Rattus norvegicus; assay: Area under curve was evaluated in rat plasma when administered intraperitoneally at a dose of 10 mg/kg for infinite hours; format: ADME, organism-based; parameters: time infinity, dose 10 mg/kg, route intraperitoneal; conditions: in vivo, ip
Outline: (§1)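 Male Fischer 344 rats were dosed at 10 mg/kg iv, 10 mg/kg ip, or 10 or 100 mg/kg po, with five rats per route and dose. One rat was sampled for blood and brain at each time: 0.25, 0.5, 1, 2 and 4 h after iv/ip, and 0.5, 1, 2, 4 and 6 h after po. Plasma and brain homogenates were derivatized, extracted and quantified by negative-ion chemical ionization GCMS (LOQ 100 pg/mL plasma, 1 ng/g brain).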

[3] = system: Rattus norvegicus; assay: Area under curve was evaluated in rat plasma when administered intravenously at a dose of 10 mg/kg for infinite hours; format: ADME, organism-based; parameters: time infinity, dose 10 mg/kg, route intravenous; conditions: in vivo, iv; outline: as §1
[4] = system: Rattus norvegicus; assay: Area under curve was evaluated in rat plasma when administered perorally at a dose of 100 mg/kg for infinite hours; format: ADME, organism-based; parameters: time infinity, dose 100 mg/kg, route oral; conditions: in vivo, po; outline: as §1
[5] = system: Rattus norvegicus; assay: Area under curve was evaluated in rat plasma when administered perorally at a dose of 10 mg/kg for 4 or 6 hours; format: ADME, organism-based; parameters: dose 10 mg/kg, route oral; conditions: in vivo, po; outline: as §1
[6] = system: Rattus norvegicus; assay: Bioavailability was evaluated in rat plasma when administered intravenously at a dose of 10 mg/kg; <Tr>; format: ADME, organism-based; conditions: in vivo, iv
[7] = Bioavailability in rat (dose 10 mg/kg p.o.); format: ADME, organism-based; conditions: in vivo, po
[8] = Maximum concentration achieved in rat brain when administered intravenously at a dose of 10 mg/kg; format: ADME, organism-based; parameters: dose 10 mg/kg, route intravenous; conditions: iv
Outline: (§2)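 Male Fischer 344 rats dosed iv or ip at 10 mg/kg, or orally at 10 or 100 mg/kg; five rats per route and dose. Blood and brain taken from one rat per time point (0.25, 0.5, 1, 2, 4 h after iv/ip; 0.5, 1, 2, 4, 6 h after po). Plasma and brain homogenates derivatized, extracted, assayed by negative-ion chemical ionization GCMS (LOQ 100 pg/mL plasma, 1 ng/g brain).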

[9] = Brain concentration after 0.5 hr at a dose of 10 mg/kg when administered perorally; conditions: po
[10] = Brain concentration after 1 hr at a dose of 10 mg/kg when administered perorally; conditions: po
[11] = Brain concentration after 2 hr at a dose of 10 mg/kg when administered intravenously; conditions: iv
[12] = Brain concentration after 4 hr at a dose of 100 mg/kg when administered perorally; conditions: po
[13] = Brain concentration after 4 hr at a dose of 10 mg/kg when administered perorally; conditions: po
[14] = Brain concentration after 6 hr at a dose of 10 mg/kg when administered perorally; conditions: po
[15] = Brain concentration after 2 hr at a dose of 100 mg/kg when administered perorally; conditions: po
[16] = Brain concentration after 0.5 h at a dose of 100 mg/kg when administered perorally; conditions: po
[17] = Plasma concentration after 0.5 hr at a dose of 100 mg/kg when administered perorally; conditions: po
[18] = Plasma concentration after 1 hr at a dose of 100 mg/kg when administered perorally; conditions: po
[19] = Plasma concentration after 1 hr at a dose of 10 mg/kg when administered perorally; conditions: po
[20] = Plasma concentration after 2 hr at a dose of 10 mg/kg when administered intraperitoneally; conditions: ip
[21] = Plasma concentration after 2 hr at a dose of 100 mg/kg when administered perorally; conditions: po
[22] = Plasma concentration after 4 hr at a dose of 10 mg/kg when administered intraperitoneally; conditions: ip
[23] = Plasma concentration after 4 hr at a dose of 10 mg/kg when administered intravenously; conditions: iv
[24] = Plasma concentration after 4 hr at a dose of 100 mg/kg when administered perorally; conditions: po
[25] = Time of maximum concentration achieved in rat brain when administered perorally at a dose of 10 mg/kg; format: ADME, organism-based; parameters: dose 10 mg/kg, route oral; conditions: po; outline: as §2
[26] = Time of maximum concentration achieved in rat plasma when administered intraperitoneally at a dose of 10 mg/kg; format: ADME, organism-based; parameters: dose 10 mg/kg, route intraperitoneal; conditions: ip; outline: as §2
[27] = Time of maximum concentration achieved in rat plasma when administered intravenously at a dose of 10 mg/kg; format: ADME, organism-based; parameters: dose 10 mg/kg, route intravenous; conditions: iv; outline: as §2
[28] = Time of maximum concentration achieved in rat plasma when administered perorally at a dose of 10 mg/kg; format: ADME, organism-based; parameters: dose 10 mg/kg, route oral; conditions: po; outline: as §2
[29] = Half-life in rat plasma when administered intraperitoneally at a dose of 10 mg/kg; format: ADME, organism-based; parameters: dose 10 mg/kg, route intraperitoneal; conditions: ip; outline: as §1
[30] = Binding affinity for Group II Metabotropic glutamate receptor was measured using [3H]glutamate in rat forebrain membranes; format: cell membranes, Membrane
Outline: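 ACPD-sensitive [³H]glutamate binding to group II mGluRs in rat forebrain membranes, reported as IC50. Most values are single-point determinations; others are averages of two or three determinations. Values in parentheses are percent radioligand displacement at 1 μM.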

[31] = Half-life in rat brain when administered intravenously at a dose of 10 mg/kg; format: ADME, organism-based; parameters: dose 10 mg/kg, route intravenous; conditions: iv
[32] = Plasma concentration after 1 hr at a dose of 10 mg/kg when administered intravenously; conditions: iv
[33] = Maximum concentration achieved in rat plasma when administered perorally at a dose of 100 mg/kg; format: ADME, organism-based; parameters: dose 100 mg/kg, route oral; conditions: po; outline: as §2
[34] = in vivo; conditions: brain, ip, 10 mg/kg
[35] = in vivo; conditions: plasma, iv, 10 mg/kg
[36] = system: Rattus norvegicus; assay: Volume of distribution in rat plasma when administered intravenously at a dose of 10 mg/kg; conditions: in vivo, iv

- AUC [1]: 774 ng·h/mL
- AUC [2]: 12800 ng·h/mL
- AUC [3]: 8400 ng·h/mL
- AUC [4]: 1660 ng·h/mL
- AUC [5]: 217 ng·h/mL
- Bioavailabiility [6]: <Tr>
- F [7]: 2%
- bioavailability [7]: 3.4%
- Cmax [8]: 243 ng/g
- concentration at 0.5 h [9]: 1.7 ng/g
- concentration at 1 h [10]: 2.1 ng/g
- concentration at 2 h [11]: 177 ng/g
- concentration at 4 h [12]: 20.1 ng/g
- concentration at 4 h [13]: 7.4 ng/g
- concentration at 6 h [14]: 4.8 ng/g
- concentration at 2 h [15]: 23.9 ng/g
- concentration at 0.5 h [16]: 5.1 ng/g
- concentration at 0.5 h [17]: 197 ng/mL
- concentration at 1 h [18]: 475 ng/mL
- concentration at 1 h [19]: 48.3 ng/mL
- concentration at 2 h [20]: 1120 ng/mL
- concentration at 2 h [21]: 420 ng/mL
- concentration at 4 h [22]: 39.9 ng/mL
- concentration at 4 h [23]: 35.9 ng/mL
- concentration at 4 h [24]: 95.5 ng/mL
- Tmax [25]: 240 min
- Tmax [26]: 15 min
- Tmax [27]: 15 min
- Tmax [28]: 30 min
- half-life [29]: 26.4 min
- IC50 [30]: 2.9 nM
- half-life [31]: 326 min
- concentration at 1 h [32]: 2440 ng/mL
- Cmax [33]: 475 ng/mL
- concentration at 0.25 h [34]: 211 ng/g
- concentration at 0.25 h [35]: 12000 ng/mL
- Vd [36]: 0.83 L/kg
Structure (SMILES): N[C@](CC1c2ccccc2Oc2ccccc21)(C(=O)O)[C@H]1C[C@@H]1C(=O)O
